# Legend:
# [1] = tested on: rhinovirus A2; assay: Antiviral activity against Human rhinovirus 2 infected in HeLa Rh cells assessed as reduction in virus-induced cytopathic effect incubated for 3 days by MTS assay; format: functional, organism-based; conditions: Rhinovirus A, 72 h
# In short: (§1)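 CPE reduction assay. RD (EV-A71) or HeLa Rh (EV-D68, HRV) cells seeded 24 h earlier in medium with 2% FCS; HRV2/HRV14 medium contained 30 mM MgCl₂. Serial compound dilutions added with virus. At 3 days post infection, 5% MTS added for 1 h at 37 °C and OD498 read. EC50 taken as 50% protection versus controls by logarithmic interpolation; morphology also checked microscopically.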
# [2] = Therapeutic index, ratio of CC50 for human HeLa Rh cells to EC50 for Human rhinovirus 2 infected in human HeLa Rh cells; format: toxicity, cell-based; conditions: read-out: Ratio CC50/EC50
# [3] = Cytotoxicity against human RD cells assessed as reduction in cell viability incubated for 3 days by MTS assay; format: cell-based
# [4] = Cytotoxicity against human HuH7 cells expressing T7 RNA polymerase assessed as reduction in cell viability incubated for 2 days by non-radioactive cell proliferation assay; format: cell-based, Huh-7
# [5] = tested on: Middle East respiratory syndrome-related coronavirus; assay: Antiviral activity against Middle East respiratory syndrome coronavirus infected in Vero cells assessed as reduction in virus-induced cytopathic effect incubated for 3 days by non-radioactive cell proliferation assay; format: functional, organism-based; conditions: 72 h
# [6] = Therapeutic index, ratio of CC50 for human HeLa Rh cells to EC50 for Enterovirus D68 infected in human HeLa Rh cells; format: toxicity, cell-based; conditions: read-out: Ratio CC50/EC50
# [7] = tested on: SARS-CoV; assay: Antiviral activity against SARS coronavirus infected in HuH7 cells expressing T7 RNA polymerase assessed as reduction in viral RNA replication incubated for 24 hrs by luciferase reporter gene assay; format: functional, organism-based; conditions: Severe acute respiratory syndrome-related coronavirus, Huh-7, 24 h
# In short: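 SARS-CoV replicon (DNA-launched, Renilla luciferase reporter) was transfected into Huh-T7 cells at 80–90% confluency. Compound at 0, 1.25, 2.5, 5, 10, 20 or 40 µM in growth medium was added after transfection. At 24 h, cells were lysed and luciferase activity measured. Runs were in triplicate or quadruplicate, reported as mean ± SD.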
# [8] = tested on: Enterovirus A71; assay: Antiviral activity against Enterovirus A71 infected in HuH7 cells expressing T7 RNA polymerase assessed as reduction in viral RNA replication incubated for 24 hrs by luciferase reporter gene assay; format: functional, organism-based; conditions: Enterovirus A, Huh-7, 24 h
# In short: (§2)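 Huh-T7 cells (DMEM, 2 mM glutamine, penicillin/streptomycin, 10% FCS growth or 2% maintenance, G-418 400 μg·mL⁻¹) transfected with enteroviral replicon. Compound added in growth medium at 40 μM for screening or 0, 1.25, 2.5, 5, 10, 20, 40 μM for EC50. After 24 h, cells lysed and luciferase activity read. Triplicate or quadruplicate, mean ± SD.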
# [9] = tested on: Middle East respiratory syndrome-related coronavirus; assay: Antiviral activity against Middle East respiratory syndrome coronavirus infected in HuH7 cells expressing T7 RNA polymerase assessed as reduction in virus-induced cytopathic effect incubated for 2 days by non-radioactive cell proliferation assay; format: functional, organism-based; conditions: Huh-7, 48 h
# [10] = Inhibition of human coronavirus NL63 M protease using Dabcyl-KTSAVLQ-SGFRKM-E(Edans)-NH2 as substrate incubated for 10 mins by fluorospectrometry
# In short: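 0.5 μM final HCoV-NL63 Mpro preincubated 10 min at 37 °C with inhibitor (0–100 μM) in pH 7.3 Tris buffer (100 mM NaCl, 1 mM EDTA, 1 mM DTT). Cleavage of 20 μM Dabcyl-KTSAVLQ↓SGFRKM-E(Edans)-NH₂ followed by fluorescence at 460 nm with 360 nm excitation. IC50 from triplicate measurements, mean ± SD.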
# [11] = Antiviral activity against […] infected in HuH7 cells expressing T7 RNA polymerase assessed as reduction in viral RNA replication incubated for 24 hrs by luciferase reporter gene assay; format: functional, organism-based; conditions: B3, Huh-7, 24 h; in short: as §2
# [12] = tested on: rhinovirus B14; assay: Antiviral activity against Human rhinovirus 14 infected in HeLa Rh cells assessed as reduction in virus-induced cytopathic effect incubated for 3 days by MTS assay; format: functional, organism-based; conditions: Rhinovirus B, 72 h; in short: as §1
# [13] = tested on: Enterovirus A71; assay: Antiviral activity against Enterovirus A71 infected in RD cells assessed as reduction in virus-induced cytopathic effect incubated for 3 days by MTS assay; format: functional, organism-based; conditions: Enterovirus A, 72 h; in short: as §1
# [14] = Inhibition of SARS coronavirus M protease using Dabcyl-KTSAVLQ-SGFRKM-E(Edans)-NH2 as substrate incubated for 10 mins by fluorospectrometry; design: species or system Severe acute respiratory syndrome-related coronavirus
# In short: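 FRET cleavage assay with 0.5 µM recombinant SARS-CoV Mpro (authentic termini) in 20 mM Tris-HCl, 100 mM NaCl, 1 mM EDTA, 1 mM DTT, pH 7.3. Enzyme was preincubated with inhibitor (0–100 µM) for 10 min at 37 °C, then 20 µM final substrate was added. Fluorescence was read at ex 360/em 460 nm. Triplicate, mean ± SD; IC50 from curve fitting.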
# [15] = Therapeutic index, ratio of CC50 for human HeLa Rh cells to EC50 for Human rhinovirus 14 infected in human HeLa Rh cells; format: toxicity, cell-based; conditions: read-out: Ratio CC50/EC50
# [16] = Inhibition of Enterovirus A71 protease 3C using DabcylKEALFQ-GPPQF-E(Edans)-NH2 as substrate incubated for 10 mins by fluorospectrometry
# In short: (§3)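 FRET cleavage assay in 20 mM Tris-HCl, 100 mM NaCl, 1 mM EDTA, 1 mM DTT, pH 7.3. Final enzyme 2 μM for CVB3 3Cpro or 3 μM for EV-A71 3Cpro, preincubated with inhibitor (0–100 μM) for 10 min at 37 °C. Reaction started with 20 μM final Dabcyl-KEALFQ↓GPPQF-E(Edans)-NH₂. Edans dequenching read at ex 360/em 460 nm. Triplicate, mean ± SD.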
# [17] = tested on: SARS-CoV; assay: Antiviral activity against SARS coronavirus infected in Vero E6 cells assessed as reduction in virus-induced cytopathic effect incubated for 2 days by non-radioactive cell proliferation assay; format: functional, organism-based; conditions: Severe acute respiratory syndrome-related coronavirus, Vero C1008, 48 h
# [18] = Cytotoxicity against human HeLa Rh cells assessed as reduction in cell viability incubated for 3 days by MTS assay; format: cell-based
# [19] = Antiviral activity against […] infected in HuH7 cells expressing T7 RNA polymerase assessed as reduction in virus-induced cytopathic effect incubated for 2 days by non-radioactive cell proliferation assay; format: functional, organism-based; conditions: B3, Huh-7, 48 h
# [20] = Inhibition of […] protease 3C using DabcylKEALFQ-GPPQF-E(Edans)-NH2 as substrate incubated for 10 mins by fluorospectrometry; design: species or system Coxsackievirus; in short: as §3
# [21] = tested on: Human coronavirus 229E; assay: Antiviral activity against Human coronavirus 229E infected in HuH7 cells expressing T7 RNA polymerase assessed as reduction in virus-induced cytopathic effect incubated for 48 hrs by Alamar blue based assay; format: functional, organism-based; conditions: Huh-7, 48 h
# [22] = tested on: enterovirus D68; assay: Antiviral activity against Enterovirus D68 infected in HeLa Rh cells assessed as reduction in virus-induced cytopathic effect incubated for 3 days by MTS assay; format: functional, organism-based; conditions: Enterovirus D, 72 h; in short: as §1
SMILES,EC50 [1] [µM],CC50 at 72 h [3] [µM],CC50 at 48 h [4] [µM],EC50 [5] [µM],EC50 [7] [µM],EC50 [8] [µM],EC50 [9] [µM],IC50 [10] [µM],EC50 [11] [µM],EC50 [12] [µM],EC50 [13] [µM],IC50 [14] [µM],IC50 [16] [µM],EC50 [17] [µM],CC50 at 72 h [18] [µM],EC50 [19] [µM],IC50 [20] [µM],EC50 [21] [µM],further results
O=C(/C=C/c1ccccc1)N[C@@H](CC1CCC1)C(=O)N[C@@H](C[C@@H]1CCNC1=O)C(=O)C(=O)NCc1ccccc1,3.7,100,124,9.8,6.7,20,0.02,3.43,4.3,4.2,41,1.44,10.8,7,65,10.4,4.78,,selectivity ratio [2]: > 15; selectivity ratio [6]: > 15; selectivity ratio [15]: > 15
O=C(/C=C/c1ccccc1)N[C@@H](CC1CCCCC1)C(=O)N[C@@H](C[C@@H]1CCNC1=O)C(=O)C(=O)NCc1ccccc1,0.64,17.3,43,5,1.4,6.95,0.0004,12.3,2.35,0.7,3.7,0.71,1.69,2.1,10.9,2.77,0.95,1.8,selectivity ratio [2]: > 15; selectivity ratio [6]: > 15; EC50 [22]: 0.48 µM; selectivity ratio [15]: > 15
CC(C)(C)OC(=O)N[C@@H](C[C@@H]1CCNC1=O)C(=O)C(=O)NCc1ccccc1,,,,,> 40,> 10,,> 50,> 10,,,,> 50,,,,> 50,,
C#CC[C@H](NC(=O)/C=C/c1ccccc1)C(=O)N[C@@H](C[C@@H]1CCNC1=O)C(=O)C(=O)NCc1ccccc1,,,,,> 20,,,17.4,,,,10.7,8.5,,,,8.93,,
CC(C)C[C@H](NC(=O)/C=C/c1ccccc1)C(=O)N[C@@H](C[C@@H]1CCNC1=O)C(=O)C(=O)NCc1ccccc1,8.9,115,> 188,9.2,7.2,> 10,0.0046,1.08,> 10,13.4,72,0.33,13.8,14.2,103,24,3.82,0.6,EC50 [22]: 4.44 µM
O=C(/C=C/c1ccccc1)N[C@H](C(=O)N[C@@H](C[C@@H]1CCNC1=O)C(=O)C(=O)NCc1ccccc1)C1CC1,,,,,,,,11.5,,,,6.27,> 30,,,,15.4,,
CCCC[C@H](NC(=O)/C=C/c1ccccc1)C(=O)N[C@@H](C[C@@H]1CCNC1=O)C(=O)C(=O)NCc1ccccc1,,,,,,> 20,,> 50,,,,8.5,3.24,,,,5.2,,
O=C(/C=C/c1ccccc1)N[C@@H](CC1CC1)C(=O)N[C@@H](C[C@@H]1CCNC1=O)C(=O)C(=O)NCc1ccccc1,3.8,106,> 189,10.9,1.9,> 20,0.08,1.37,18,5.5,46,0.24,18.5,18.4,103,10.4,4.25,1.3,
O=C(/C=C/c1ccccc1)N[C@@H](Cc1ccc(F)cc1)C(=O)N[C@@H](C[C@@H]1CCNC1=O)C(=O)C(=O)NCc1ccccc1,,,,,,> 20,,> 50,,,,,2.32,,,,8.69,,
O=C(/C=C/c1ccccc1)N[C@@H](CC1CCCC1)C(=O)N[C@@H](C[C@@H]1CCNC1=O)C(=O)C(=O)NCc1ccccc1,0.51,30.8,47.5,11.1,3.6,8.9,0.007,5.41,5.1,0.42,4.2,1.27,4.73,4.9,33.2,8.1,1.93,2.5,
